IC50 data for eleven compounds are collected here from ChEMBL document CHEMBL1142386, “Synthesis and structure-activity relationship studies in peripheral benzodiazepine receptor ligands related to alpidem” (Bioorg Med Chem, 2008).

The assay deals with Translocator protein (Rattus norvegicus, UniProt P16257). Briefly: Displacement of [3H]PK115 from peripheral benzodiazepine receptor in Sprague-Dawley rat cortical membrane. A digest of the protocol: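 Male Sprague–Dawley rats, 200–250 g; cerebral cortex homogenized in ice-cold PBS pH 7.4, washed twice by centrifugation at 40,000g. Filtration on PEI-presoaked GF/B filters, scintillation counting. IC50 from 6–10 concentrations in triplicate; mean ± SEM of three determinations.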
(In a radioligand displacement assay an active substance lowers the binding of a labelled ligand.)

Translocator protein, sequence (P16257 whole entry, looked up): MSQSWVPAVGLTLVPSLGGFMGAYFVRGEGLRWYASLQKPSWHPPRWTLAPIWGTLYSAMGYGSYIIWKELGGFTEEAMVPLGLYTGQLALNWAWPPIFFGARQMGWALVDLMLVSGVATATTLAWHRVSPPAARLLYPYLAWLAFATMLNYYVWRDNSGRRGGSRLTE

The term IC50 denotes the concentration needed to halve the response being measured. High values mean a need for much substance, low ones inhibition by little substance. `CN(Cc1ccccc1)C(=O)/C=C1\c2nc3ccccc3cc2C(=O)N1c1ccc(Cl)cc1` displayed an IC50 of 0.026 µM.
Turning to `CN(C(=O)/C=C1\c2nc3ccccc3cc2C(=O)N1c1ccc(Cl)cc1)c1ccc(Cl)cc1`, the IC50 was 0.00062 µM.
The figure for `COc1ccc(N(C)C(=O)/C=C2\c3nc4ccccc4cc3C(=O)N2c2ccc(Cl)cc2)cc1` is 0.0009 µM; for `COc1ccc(NC(=O)/C=C2\c3nc4ccccc4cc3C(=O)N2c2ccc(Cl)cc2)cc1` it is 0.076 µM; for `COc1ccc(N(C)C/C=C2\c3nc4ccccc4cc3C(=O)N2c2ccc(Cl)cc2)cc1` it is 2.36 µM.
In the case of `COc1ccc(N(C)C(=O)/C=C2\c3nc4ccccc4cc3C(=O)N2c2ccccc2)cc1`, the IC50 came to 0.012 µM.
For `CN(C(=O)/C=C1\c2nc3ccccc3cc2C(=O)N1c1ccccc1)c1ccc(Cl)cc1` the value was 0.01 µM; for `C#CCN(C)C(=O)/C=C1\c2nc3ccccc3cc2C(=O)N1c1ccc(Cl)cc1`, 0.32 µM.
For `CN(C(=O)/C=C1\c2nc3ccccc3cc2C(=O)N1c1ccc(Cl)cc1)c1ccc(O)cc1`, the IC50 amounted to 0.074 µM.
In turn, `CN(C(=O)/C=C1\c2nc3ccccc3cc2C(=O)N1c1ccc(Cl)cc1)c1ccccc1` came in with an IC50 of 0.044 µM.
The compound `CCN(Cc1ccccc1)C(=O)/C=C1\c2nc3ccccc3cc2C(=O)N1c1ccc(Cl)cc1` gave an IC50 of 0.015 µM. This IC50 is about 2.9-fold lower than that of the compound before.
